# Test results from ChEMBL document CHEMBL2069223, “Near-infrared fluorescent divalent RGD ligand for integrin αvβ₃-targeted optical imaging” (Bioorg Med Chem Lett, 2012).
# Active and inactive are the calls of the source. The rule behind the calls is not given here.
# How the values were obtained:
# Integrin alpha-V/beta-3 [1] = target: T1, Integrin alpha-V/beta-3 (Homo sapiens, UniProt P05106+P06756); experiment: Binding affinity to integrin alphavbeta3 in human A549 cells assessed as cellular uptake in nucleus measured by co-localization with DRAQ5 after 16 hrs by two-dimensional confocal image analysis; type: cell-based
# How it was run: (§1)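 A549 cells incubated with probe for 16 h. Confocal imaging with excitation at 488, 633 and 755 nm, scanning a field at 2 µs per pixel. Images overlay a nuclear stain, a mitochondrial stain and cypate fluorescence, and subcellular localization is judged from this co-localization.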
# Integrin alpha-V/beta-3 [2] = target: T1, Integrin alpha-V/beta-3; experiment: Binding affinity to integrin alphavbeta3 in human A549 cells assessed as cellular uptake after 6 hrs by NIR Fluorescence microscopy analysis; type: cell-based
# How it was run: (§2)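 Integrin αvβ3-positive A549 cells were incubated with the NIR fluorescent probes. Cellular binding and uptake were then imaged by NIR fluorescence microscopy at separate incubation time points.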
# Integrin alpha-V/beta-3 [3] = target: T1, Integrin alpha-V/beta-3; experiment: Binding affinity to integrin alphavbeta3 in human A549 cells assessed as cellular uptake after 1 hr by NIR Fluorescence microscopy analysis; type: cell-based; how it was run: as §2
# Kidney [4] = experiment: Biodistribution in kidney of nude mouse xenografted with human A549 cells expressing integrin alphavbeta3 at 60 uM, iv after 4 hrs by NIR Fluorescence image analysis; type: ADME, organism-based; details: in vivo
# How it was run: (§3)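 Nude mice bearing A549 xenografts (5–7 mm diameter) received 100 µL of 60 µM probe by tail-vein injection. Noninvasive whole-body NIR fluorescence imaging (excitation 780 nm, emission 830 nm) was done at 1, 4 and 24 h post-injection, and tissue fluorescence intensity was measured from the images.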
# Liver [5] = experiment: Biodistribution in liver of nude mouse xenografted with human A549 cells expressing integrin alphavbeta3 at 60 uM, iv after 4 hrs by NIR Fluorescence image analysis; type: ADME, organism-based; details: in vivo; how it was run: as §3
# Integrin alpha-V/beta-3 [6] = target: T1, Integrin alpha-V/beta-3; experiment: Binding affinity to integrin alphavbeta3 in human A549 cells assessed as cellular uptake in mitochondria measured by co-localization with mitotracker orange CM-TMRos after 16 hrs by two-dimensional confocal image analysis; type: cell-based; how it was run: as §1
# Integrin alpha-V/beta-3 [7] = target: T1, Integrin alpha-V/beta-3; experiment: Displacement of [125I]-c(RGDyK) from human integrin alphavbeta3 after 16 hrs by scintillation counting; type: protein-complex assay
# Blood = experiment: Biodistribution in blood of nude mouse xenografted with human A549 cells expressing integrin alphavbeta3 at 60 uM, iv after 24 hrs by NIR Fluorescence image analysis; type: ADME, organism-based; details: in vivo
# How it was run: (§4)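 Nude mice bearing A549 xenografts (5–7 mm diameter) received 100 µL of 60 µM probe by tail-vein injection. Animals were euthanized at 24 h post-injection. Excised organs were imaged ex vivo for NIR fluorescence (excitation 780 nm, emission 830 nm), and organ fluorescence intensity was measured.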
# Zone of skin = experiment: Biodistribution in skin of nude mouse xenografted with human A549 cells expressing integrin alphavbeta3 at 60 uM, iv after 24 hrs by NIR Fluorescence image analysis; type: ADME, organism-based; details: in vivo; how it was run: as §4
# Mus musculus [8] = experiment: Biodistribution in tumor of nude mouse xenografted with human A549 cells expressing integrin alphavbeta3 at 60 uM, iv after 24 hrs by NIR Fluorescence image analysis; type: ADME, organism-based, Neoplasm; details: in vivo; how it was run: as §4
# Liver [9] = experiment: Biodistribution in liver of nude mouse xenografted with human A549 cells expressing integrin alphavbeta3 at 60 uM, iv after 24 hrs by NIR Fluorescence image analysis; type: ADME, organism-based; details: in vivo; how it was run: as §4
# Mus musculus [10] = experiment: Biodistribution in tumor of nude mouse xenografted with human A549 cells expressing integrin alphavbeta3 at 60 uM, iv after 4 hrs by NIR Fluorescence image analysis; type: ADME, organism-based, Neoplasm; details: in vivo; how it was run: as §3
# Pancreas = experiment: Biodistribution in pancreas of nude mouse xenografted with human A549 cells expressing integrin alphavbeta3 at 60 uM, iv after 24 hrs by NIR Fluorescence image analysis; type: ADME, organism-based; details: in vivo; how it was run: as §4
# Mus musculus [11] = experiment: Biodistribution in adrenal of nude mouse xenografted with human A549 cells expressing integrin alphavbeta3 at 60 uM, iv after 24 hrs by NIR Fluorescence image analysis; type: ADME, organism-based, Adrenal tissue; details: in vivo; how it was run: as §4
# Kidney [12] = experiment: Biodistribution in kidney of nude mouse xenografted with human A549 cells expressing integrin alphavbeta3 at 60 uM, iv after 24 hrs by NIR Fluorescence image analysis; type: ADME, organism-based; details: in vivo; how it was run: as §4
# Heart = experiment: Biodistribution in heart of nude mouse xenografted with human A549 cells expressing integrin alphavbeta3 at 60 uM, iv after 24 hrs by NIR Fluorescence image analysis; type: ADME, organism-based; details: in vivo; how it was run: as §4
# Brain = experiment: Biodistribution in brain of nude mouse xenografted with human A549 cells expressing integrin alphavbeta3 at 60 uM, iv after 24 hrs by NIR Fluorescence image analysis; type: ADME, organism-based; details: in vivo; how it was run: as §4
# Spleen = experiment: Biodistribution in spleen of nude mouse xenografted with human A549 cells expressing integrin alphavbeta3 at 60 uM, iv after 24 hrs by NIR Fluorescence image analysis; type: ADME, organism-based; details: in vivo; how it was run: as §4
# Muscle tissue = experiment: Biodistribution in muscle of nude mouse xenografted with human A549 cells expressing integrin alphavbeta3 at 60 uM, iv after 24 hrs by NIR Fluorescence image analysis; type: ADME, organism-based; details: in vivo; how it was run: as §4
SMILES,Activity (Integrin alpha-V/beta-3 [1]),Activity (Integrin alpha-V/beta-3 [2]),Activity (Integrin alpha-V/beta-3 [3]),Drug uptake (Kidney [4]),Drug uptake (Liver [5]),Activity (Integrin alpha-V/beta-3 [6]),IC50 (Integrin alpha-V/beta-3 [7]),Ki (Integrin alpha-V/beta-3 [7]),Drug uptake (Blood),Drug uptake (Zone of skin),Drug uptake (Mus musculus [8]),Drug uptake (Liver [9]),Drug uptake (Mus musculus [10]),Drug uptake (Pancreas),Drug uptake (Mus musculus [11]),Drug uptake (Kidney [12]),Drug uptake (Heart),Drug uptake (Brain),Drug uptake (Spleen),Drug uptake (Muscle tissue)
CC1(C)C(/C=C/C=C/C=C/C=C2/N(CCC(=O)NCCCC[C@@H]3NC(=O)[C@@H](Cc4ccccc4)NC(=O)[C@H](CC(=O)O)NC(=O)CNC(=O)[C@H](CCCNC(=N)N)NC3=O)c3ccc4ccccc4c3C2(C)C)=[N+](CCC(=O)O)c2ccc3ccccc3c21.[Br-],Active,Active,Active,Active,Active,Active,[…],[…],,,,,,,,,,,,
CC1(C)C(/C=C/C=C/C=C/C=C2/N(CCC(=O)O)c3ccc4ccccc4c3C2(C)C)=[N+](CCC(=O)O)c2ccc3ccccc3c21,,Active,Active,,,,,,,,,,,,,,,,,
CC1(C)C(/C=C/C=C/C=C/C=C2/N(CCC(=O)NCCCC[C@@H]3NC(=O)[C@@H](Cc4ccccc4)NC(=O)[C@H](CC(=O)O)NC(=O)CNC(=O)[C@H](CCCNC(=N)N)NC3=O)c3ccc4ccccc4c3C2(C)C)=[N+](CCC(=O)NCCCC[C@@H]2NC(=O)[C@@H](Cc3ccccc3)NC(=O)[C@H](CC(=O)O)NC(=O)CNC(=O)[C@H](CCCNC(=N)N)NC2=O)c2ccc3ccccc3c21.[Br-],Active,Active,Active,Active,Active,Active,0.281 nM,0.043 nM,Active,Active,Active,Active,Active,Active,Active,Active,Active,Active,Active,Active
